We go through 14 compounds from PubChem BioAssay.

The nature of experiment [1]: inhibitors of TNFa-induced NFkB p65 translocation, primary screen, imaging, HUVEC, MLSMR starter and 10KST1 sets (AID 438;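 active = inhibition above 20% together with a positive visual image hit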;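 also: compound added about 3h40 before a 20 min TNFalpha stimulation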;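 as to inhibition: signal is the nuclear over cytoplasmic p65 intensity ratio per well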). Conditions: HUVEC TNFa-induced p65 nuclear translocation; cell count: measured here: nuclei count (cytotoxicity indicator), at 2.08 µM; inhibition: at 2 µM, stronger effect = higher value, 0% TNFa-plus-vehicle, 100% no-TNFa wells.
Experiment [2] is described as follows: inhibitors of mutant huntingtin aggregation, primary screen, imaging, exon1htt(103Q)mCFP cells, high-content imaging (AID 483;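 active = visual image review flags a hit and inhibition of aggregation exceeds 20%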;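 also: compound exposure lasted 3 days before fixation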;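 as to nuclei count: percent of the per-plate median nuclei count of sample wells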). As to conditions: exon1htt(103Q)mCFP cell line, aggregate imaging, at 2 µM; inhibition of aggregation: stronger effect = higher value; nuclei count: measured here: cell count, toxicity.
Experiment [3] can be described thus: inhibitors of E-selectin induction by TNFa, primary screen, imaging, HUVEC, immunofluorescence, MLSMR starter and 10KST1 sets (AID 487;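 active = visually confirmed hit in the image check and inhibition above 20%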;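 as to inhibition: signal is fraction of cell area covered by stained E-selectin grains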;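 as to nuclei count: 100% = median nuclei count of all wells on the same plate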). As to conditions: HUVEC TNFalpha-induced E-selectin immunofluorescence imaging, at 2 µM; inhibition: stronger effect = higher value; nuclei count: measured here: cell number, toxicity.
Experiment [4] has as its target Voltage-gated potassium channel subunit beta-2 (Rattus norvegicus) (UniProt P62483). The experiment in a line: KvBeta enzyme negative modulators, primary screen, biochemical, NADPH fluorescence (AID 622;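 active = fluorescence slope higher than the sample average by over 3 SD, cut at about -0.22 in these data, passing the limit was not always enough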;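 also: slope of raw intensity against log time taken from 70 to 1610 s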). Conditions: recombinant KvBeta, 4-cyanobenzaldehyde reduction, at 10 µM, stronger effect = higher value.
For experiment [5] the target is unchanged. The experiment in a line: KvBeta positive modulators, primary screen, biochemical, NADPH fluorescence (AID 623;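 active = NADPH fluorescence slope more negative than the mean of all samples by about 3 SD, 99.7% confidence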;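 also: fluorescence intensity change per second fitted from 20 to 320 s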). Conditions: Recombinant KvBeta, NADPH fluorescence decrease slope, 10 min; at 10 µM; stronger effect = lower value.
The target of experiment [6] is Muscarinic acetylcholine receptor M4 (Homo sapiens) (UniProt P08173). The experiment in a line: compounds altering M4/GIRK thallium flux, either direction, primary screen, M4 allosteric agonist project, cell-based, HEK293 M4/GIRK, BTC-AM (AID 625;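 active = fluorescence slope after compound addition differing from the mean of all tested samples at 99.7% confidence, mostly higher but some lower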;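 also: thallium influx through GIRK channels coupled to M4 in HEK293 cells with BTC-AM dye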). As to conditions: at 10 µM, actives lie on both sides. The gist of the method:
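Material: M4/GIRK1/GIRK2 stable HEK293 cell line. Medium: pH 7.3 thallium assay buffer. Dosing: single compound concentration, 10 µM final. Schedule: 1 h dye loading, 2 min kinetic read. Measured by: kinetic fluorescence with BTC-AM dye. Read-out: post-addition slope, 15–24 s, of baseline-normalized fluorescence. Benchmarks: carbachol and DMSO controls.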

The nature of experiment [7]: inhibitors of Sendai virus-induced IRF3 signaling, primary screen, TLR/RLR signaling modifier project, cell-based, Sendai virus stimulus, luciferase, 10K MLSCN set (AID 602276).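 Also: firefly luciferase from ISG56 promoter only with Renilla not read in this screen; 0% = Sendai virus plus DMSO and 100% = medium plus DMSO without virus.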 Conditions: HEK293 RL24 IRF3 luciferase reporter, at 10 µM, stronger effect = higher value. On the technique in general: In a reporter assay the amount or activity of a reporter protein is the signal.
A short description of experiment [8]: inhibitors of poly I:C-induced TLR3 signaling, primary screen, cell-based, poly I:C stimulus, luciferase, 10K MLSCN set (AID 602277;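 active = inhibition of the reporter signal at or above 50%; inactive = inhibition below 50%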). As to conditions: HEK293-TLR3 RL24 IRF3 luciferase reporter, at 10 µM, stronger effect = higher value.

Molecules are shown by their SMILES. Active and inactive are the calls of the source.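 The calls were made as follows, unless noted: active = inhibition at or above 50% at 10 µM; inactive = inhibition below 50%.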

Sequence of Muscarinic acetylcholine receptor M4 (Homo sapiens) (P08173 whole entry, looked up): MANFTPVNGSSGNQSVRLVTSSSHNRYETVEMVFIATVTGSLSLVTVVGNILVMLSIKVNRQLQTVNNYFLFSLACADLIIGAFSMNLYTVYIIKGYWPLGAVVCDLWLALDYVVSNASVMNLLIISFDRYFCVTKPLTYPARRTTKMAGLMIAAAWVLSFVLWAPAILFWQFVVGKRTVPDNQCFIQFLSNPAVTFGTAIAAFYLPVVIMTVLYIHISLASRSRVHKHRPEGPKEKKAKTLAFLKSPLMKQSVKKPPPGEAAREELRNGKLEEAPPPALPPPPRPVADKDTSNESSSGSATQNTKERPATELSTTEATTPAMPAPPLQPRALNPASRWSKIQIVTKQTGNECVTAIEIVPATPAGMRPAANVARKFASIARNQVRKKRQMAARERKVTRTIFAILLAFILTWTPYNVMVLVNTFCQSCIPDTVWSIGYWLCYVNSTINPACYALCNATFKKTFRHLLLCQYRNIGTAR
Sequence of Voltage-gated potassium channel subunit beta-2 (Rattus norvegicus) (P62483 whole entry, looked up): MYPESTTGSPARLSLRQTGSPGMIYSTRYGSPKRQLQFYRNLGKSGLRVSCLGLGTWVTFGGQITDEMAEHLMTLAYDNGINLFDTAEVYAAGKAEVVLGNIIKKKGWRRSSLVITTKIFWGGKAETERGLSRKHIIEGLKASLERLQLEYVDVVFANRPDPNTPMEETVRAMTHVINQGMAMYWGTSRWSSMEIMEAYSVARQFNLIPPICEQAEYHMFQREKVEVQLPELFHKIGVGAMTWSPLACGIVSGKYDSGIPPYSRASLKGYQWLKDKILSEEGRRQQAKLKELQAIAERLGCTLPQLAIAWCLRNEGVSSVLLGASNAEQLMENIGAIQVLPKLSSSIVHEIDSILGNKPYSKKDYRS

For `O=C(Nc1nccs1)c1ccc(Cl)c(S(=O)(=O)N2CCCCC2)c1`, in experiment [1], the cell count was 355. Also, the inhibition in experiment [1] is 1.3% (inactive); in experiment [3] it was -4.7% (inactive); in experiment [7], 8.7% (inactive); in experiment [8] it was 7.95% (inactive). Moreover, the inhibition of aggregation in experiment [2] is 30.8% (active). In addition, the nuclei count stood at 109% in experiment [2] and 117% in experiment [3]. For the same compound, the figures for the fluorescence slope in experiment [4] and in experiment [6] were -0.311 (inactive) and 0.00573 (inactive), respectively. Besides, in experiment [5], the NADPH fluorescence slope is -3.8e-05 (inactive).
With `Cc1ccc(CNC(=O)CCCn2c(=O)c3ccccc3n(CC(=O)NCc3ccco3)c2=O)cc1`, in experiment [1], the cell count turned out to be 451. Further, the inhibition is -11.1% (inactive) in experiment [1], -76.5% (inactive) in experiment [3], -6.73% (inactive) in experiment [7] and -15.2% (inactive) in experiment [8]. Also, in experiment [2], the inhibition of aggregation was -4% (inactive). In addition, the nuclei count in experiment [2] is 114%; in experiment [3], 97.1%. Moreover, the fluorescence slope is -0.509 (inactive) in experiment [4] and 0.00296 (inactive) in experiment [6]. In experiment [5], the NADPH fluorescence slope was -0.000209 (inactive).
Consider `Cc1ccc(NC(=O)c2oc3ccc(S(=O)(=O)N4CCOCC4)cc3c2C)cc1C`, for which the cell count in experiment [1] came to 357. Moreover, the inhibition in experiment [1] is -20.4% (inactive); in experiment [3] it was -98.4% (inactive); in experiment [7] it was 11% (inactive); in experiment [8], 13.9% (inactive). Besides, the inhibition of aggregation in experiment [2] is -20.5% (inactive). For the same compound, the nuclei count in experiment [2] was 109%; in experiment [3], 133%. Further, the fluorescence slope is -0.278 (inactive) in experiment [4] and 0.00768 (inactive) in experiment [6]. Further, in experiment [5], the NADPH fluorescence slope is 2.2e-05 (inactive).
With `Cc1cc2ncc(C(=O)Nc3ccccc3)c(C)n2n1`, in experiment [1], the cell count turned out to be 376. Also, the inhibition in experiment [1] is 4.2% (inactive); in experiment [3], 27.5% (inactive); in experiment [7], 1.55% (inactive); in experiment [8], -14.2% (inactive). In addition, the inhibition of aggregation in experiment [2] is -9.1% (inactive). The nuclei count is 101% in experiment [2] and 93.8% in experiment [3]. Further, the results for the fluorescence slope in experiment [4] and in experiment [6] were -0.54 (inactive) and 0.00501 (inactive), respectively. Also, the NADPH fluorescence slope in experiment [5] is -1.5e-05 (inactive).
`CC(C)(C)NC(=O)Cn1nnc(-c2cccs2)n1`: the cell count in experiment [1] was determined as 238. Besides, the inhibition in experiment [1] was 6.4% (inactive); in experiment [3] it was -3.4% (inactive); in experiment [7] it was 1.59% (inactive); in experiment [8] it was -13% (inactive). Also, in experiment [2], the inhibition of aggregation was 23.3% (inactive). Further, the results for the nuclei count in experiment [2] and in experiment [3] were 99% and 85.2%, respectively. Further, the fluorescence slope was -0.508 (inactive) in experiment [4] and 0.00413 (inactive) in experiment [6]. For the same compound, in experiment [5], the NADPH fluorescence slope is -1.3e-05 (inactive).
Take `O=C(O)CC1CCCC(c2ccccc2)C1=O` (centres undefined): the cell count in experiment [1] amounted to 658. The inhibition in experiment [1] is -6.5% (inactive); in experiment [3] it was 108% (active); in experiment [7], 8.33% (inactive); in experiment [8] it was 11.2% (inactive). The inhibition of aggregation in experiment [2] is -35% (inactive). The nuclei count in experiment [2] worked out at 103%; in experiment [3], 102%. In addition, the fluorescence slope in experiment [4] is -0.544 (inactive); in experiment [6], 0.00508 (inactive). Moreover, the NADPH fluorescence slope in experiment [5] is -7.4e-06 (inactive).
Take `CCOC(=O)c1cc(-c2ccc(Cl)s2)nc2c1c(C)nn2C`: in experiment [1], the cell count worked out at 473. The inhibition is -11% (inactive) in experiment [1], -142% (inactive) in experiment [3], 8.23% (inactive) in experiment [7] and -18.9% (inactive) in experiment [8]. Also, the inhibition of aggregation in experiment [2] is -13.7% (inactive). Further, the nuclei count was 95% in experiment [2] and 106% in experiment [3]. Also, the fluorescence slope in experiment [4] was -0.494 (inactive); in experiment [6], 0.00338 (inactive). The NADPH fluorescence slope in experiment [5] was -1.5e-05 (inactive).
`CCCC(=O)Nc1ccccc1NC(=O)CN(C)S(=O)(=O)c1ccc(C)cc1`: the cell count in experiment [1] amounted to 182. Further, the inhibition was -6.3% (inactive) in experiment [1], 20.2% (inactive) in experiment [3], 1.42% (inactive) in experiment [7] and 11.1% (inactive) in experiment [8]. Moreover, in experiment [2], the inhibition of aggregation is -6.6% (inactive). Besides, the nuclei count in experiment [2] was determined as 81.6%; in experiment [3], 83.4%. The results for the fluorescence slope in experiment [4] and in experiment [6] were -0.56 (inactive) and 0.00633 (inactive), respectively. In experiment [5], the NADPH fluorescence slope is -3e-05 (inactive).
As to `COc1cccc2cc(C(=O)N3CCc4ccccc43)c(=O)oc12`, the cell count in experiment [1] stood at 274. For the same compound, the inhibition in experiment [1] was 4.3% (inactive); in experiment [3], 18.4% (inactive); in experiment [7], 8.43% (inactive); in experiment [8], 21% (inactive). The inhibition of aggregation in experiment [2] was -4.2% (inactive). The nuclei count is 106% in experiment [2] and 99% in experiment [3]. The fluorescence slope in experiment [4] was -0.466 (inactive); in experiment [6] it was 0.00512 (inactive). Also, the NADPH fluorescence slope in experiment [5] was -5.5e-06 (inactive).
Take `CCOC(=O)C1=C(c2ccccc2)Nc2nc(C)nn2C1c1cccc(OC)c1OC` (centres undefined): the cell count in experiment [1] was found to be 613. The inhibition in experiment [1] was 1.7% (inactive); in experiment [3], -152% (inactive); in experiment [7] it was 5.33% (inactive); in experiment [8] it was 15.1% (inactive). Besides, the inhibition of aggregation in experiment [2] was -13.2% (inactive). Moreover, the nuclei count in experiment [2] came out at 111%; in experiment [3] it was 149%. In addition, the fluorescence slope in experiment [4] was -0.508 (inactive); in experiment [6], 0.00365 (inactive). In addition, the NADPH fluorescence slope in experiment [5] was -0.000215 (inactive).
On to `CCC(C)C(NC(=O)C1CCC(C)CC1)C(=O)NCc1cccnc1` (centres undefined), for which, in experiment [1], the cell count amounted to 320. Besides, the inhibition is -13.1% (inactive) in experiment [1], 22.9% (inactive) in experiment [3], 12.4% (inactive) in experiment [7] and 4.61% (inactive) in experiment [8]. Moreover, the inhibition of aggregation in experiment [2] is 1.5% (inactive). For the same compound, the results for the nuclei count in experiment [2] and in experiment [3] were 103% and 102%, respectively. The fluorescence slope is -0.325 (inactive) in experiment [4] and 0.00576 (inactive) in experiment [6]. Besides, in experiment [5], the NADPH fluorescence slope was -5.6e-05 (inactive).
Consider `Cc1ccccc1N1CC(c2nc3ccccc3[nH]2)CC1=O` (centres undefined), for which, in experiment [1], the cell count was 385. Besides, the inhibition was 3% (inactive) in experiment [1], -7.2% (inactive) in experiment [3], -2.87% (inactive) in experiment [7] and 98.3% (active) in experiment [8]. Besides, in experiment [2], the inhibition of aggregation was -1.2% (inactive). Besides, the nuclei count came out at 107% in experiment [2] and 110% in experiment [3]. For the same compound, the values for the fluorescence slope in experiment [4] and in experiment [6] were -0.478 (inactive) and 0.0056 (inactive), respectively. Moreover, in experiment [5], the NADPH fluorescence slope is -1.5e-05 (inactive).
With `Cc1ccc(S(=O)(=O)N(C)Cc2cc3ccccc3[nH]c2=O)cc1`, the cell count in experiment [1] is 544. Besides, the inhibition in experiment [1] is -5% (inactive); in experiment [3] it was 29.4% (inactive); in experiment [7] it was 8.78% (inactive); in experiment [8], 70.5% (active). In addition, the inhibition of aggregation in experiment [2] is 12.8% (inactive). In addition, the nuclei count amounted to 99.8% in experiment [2] and 104% in experiment [3]. Further, the fluorescence slope in experiment [4] was -0.52 (inactive); in experiment [6], 0.00517 (inactive). Moreover, the NADPH fluorescence slope in experiment [5] was -0.000101 (inactive).
Consider `CCOC(=O)c1sc(C)c2c1NC(C)(c1cccs1)NC2=O` (centres undefined), for which the cell count in experiment [1] was 674. Moreover, the inhibition in experiment [1] is -2% (inactive); in experiment [3], -10.7% (inactive); in experiment [7], 5.21% (inactive); in experiment [8], 10.9% (inactive). The inhibition of aggregation in experiment [2] was -5.5% (inactive). Moreover, the values for the nuclei count in experiment [2] and in experiment [3] were 104% and 101%, respectively. The fluorescence slope in experiment [4] was -0.49 (inactive); in experiment [6], 0.00453 (inactive). Further, in experiment [5], the NADPH fluorescence slope was 1.8e-05 (inactive).

By inhibition is commonly meant the drop in the measured response relative to a control, in per cent.
